Test results reported in ChEMBL document CHEMBL1921722, “In vitro and in vivo evaluation of select kahalalide F analogs with antitumor and antifungal activities” (Bioorg Med Chem, 2011).
≈ marks a conversion by molar mass, not a printed value. Calls of active or inactive are those of the source. No cut-off for these calls is given here.

Key:
A549 = test: Cytotoxicity against human A549 cells assessed as cell growth at 80 nM by sulforhodamine B assay relative to control; format: functional; settings: read-out: Activity
Summary of the method: (§1)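 Run at NCI in the DTP 60-cell-line human tumor panel by standard procedure. Compounds were first screened at a single concentration, then tested at five tenfold-spaced concentrations. GI50 is the concentration reducing treated-cell growth to half that of untreated controls; TGI is the concentration completely halting growth.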

NCI-H23 [1] = test: Cytotoxicity against human NCI-H23 cells assessed as cell growth at 80 nM by sulforhodamine B assay relative to control; format: functional; settings: read-out: Activity
BT-549 [2] = test: Cytotoxicity against human BT549 cells by sulforhodamine B assay; format: functional; summary of the method: as §1
T47D = test: Cytotoxicity against human T47D cells by sulforhodamine B assay; format: functional
Summary of the method: (§2)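 NCI Developmental Therapeutics Program 60-cell-line human tumor panel screen, run at NCI. A single-concentration pre-screen was followed by a five-concentration dose-response in 10-fold steps. GI50 is the concentration that reduces growth of treated cells to half that of untreated control cells. TGI is the concentration that completely halts growth.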

HT-29 [3] = test: Cytotoxicity against human HT-29 cells assessed as cell growth at 80 nM by sulforhodamine B assay relative to control; format: functional; settings: read-out: Activity
SNB-75 = test: Cytotoxicity against human SNB75 cells assessed as cell growth at 8 nM by sulforhodamine B assay relative to control; format: functional; settings: read-out: Activity
MDA-MB-435 = test: Cytotoxicity against human MDA-MB-435 cells assessed as cell growth at 80 uM by sulforhodamine B assay relative to control; format: functional; settings: read-out: Activity
HCC 2998 = test: Cytotoxicity against human HCC2998 cells assessed as cell growth at 8 uM by sulforhodamine B assay relative to control; format: functional; settings: read-out: Activity
SF-295 [4] = test: Cytotoxicity against human SF295 cells assessed as cell growth at 8 uM by sulforhodamine B assay relative to control; format: functional; settings: read-out: Activity
IGROV-1 [5] = test: Cytotoxicity against human IGROV1 cells assessed as cell growth at 80 uM by sulforhodamine B assay relative to control; format: functional; settings: read-out: Activity
HT-29 [6] = test: Cytotoxicity against human HT-29 cells assessed as cell growth at 8 nM by sulforhodamine B assay relative to control; format: functional; settings: read-out: Activity
ACHN = test: Cytotoxicity against human ACHN cells assessed as cell growth at 8 uM by sulforhodamine B assay relative to control; format: functional; settings: read-out: Activity; summary of the method: as §1
NCI-H226 = test: Cytotoxicity against human NCI-H226 cells assessed as cell growth at 8 uM by sulforhodamine B assay relative to control; format: functional; settings: read-out: Activity
SK-MEL-2 = test: Cytotoxicity against human SK-MEL-2 cells assessed as cell growth at 8 nM by sulforhodamine B assay relative to control; format: functional; settings: read-out: Activity
K562 = test: Cytotoxicity against human K562 cells assessed as cell growth at 8 uM by sulforhodamine B assay relative to control; format: functional; settings: read-out: Activity
UACC-257 = test: Cytotoxicity against human UACC257 cells assessed as cell growth at 80 uM by sulforhodamine B assay relative to control; format: functional; settings: read-out: Activity
SNB-19 [7] = test: Cytotoxicity against human SNB19 cells assessed as cell growth at 80 uM by sulforhodamine B assay relative to control; format: functional; settings: read-out: Activity
UACC-62 = test: Cytotoxicity against human UACC62 cells assessed as cell growth at 8 nM by sulforhodamine B assay relative to control; format: functional; settings: read-out: Activity
HT-29 [8] = test: Cytotoxicity against human HT-29 cells assessed as cell growth at 8 uM by sulforhodamine B assay relative to control; format: functional; settings: read-out: Activity
SF-295 [9] = test: Cytotoxicity against human SF295 cells assessed as cell growth at 80 uM by sulforhodamine B assay relative to control; format: functional; settings: read-out: Activity
RPMI-8226 = test: Cytotoxicity against human RPMI8226 cells assessed as cell growth at 8 uM by sulforhodamine B assay relative to control; format: functional; settings: read-out: Activity
HCT-15 = test: Cytotoxicity against human HCT15 cells assessed as cell growth at 800 nM by sulforhodamine B assay relative to control; format: functional; settings: read-out: Activity
NCI-H23 [10] = test: Cytotoxicity against human NCI-H23 cells assessed as cell growth at 800 nM by sulforhodamine B assay relative to control; format: functional; settings: read-out: Activity
HL-60(TB) [11] = test: Cytotoxicity against human HL-60(TB) cells assessed as cell growth at 8 uM by sulforhodamine B assay relative to control; format: functional; settings: read-out: Activity
MDA-MB-231 [12] = test: Cytotoxicity against human MDA-MB-231 cells assessed as cell growth at 800 nM by sulforhodamine B assay relative to control; format: functional; settings: read-out: Activity
Pseudomonas aeruginosa = test: Antimicrobial activity against Pseudomonas aeruginosa ATCC 27853 by CLSI method; format: functional, organism-based
NCI/ADR-RES = test: Cytotoxicity against human NCI/ADR-RES cells by sulforhodamine B assay; format: functional; summary of the method: as §2
SF-268 = test: Cytotoxicity against human SF268 cells assessed as cell growth at 8 nM by sulforhodamine B assay relative to control; format: functional; settings: read-out: Activity
Malme-3M = test: Cytotoxicity against human MALME-3M cells assessed as cell growth at 8 uM by sulforhodamine B assay relative to control; format: functional; settings: read-out: Activity
LOX IMVI = test: Cytotoxicity against human LOXIMVI cells assessed as cell growth at 800 nM by sulforhodamine B assay relative to control; format: functional; settings: read-out: Activity
OVCAR-3 = test: Cytotoxicity against human OVCAR3 cells assessed as cell growth at 8 uM by sulforhodamine B assay relative to control; format: functional; settings: read-out: Activity
SR = test: Cytotoxicity against human SR cells assessed as cell growth at 80 nM by sulforhodamine B assay relative to control; format: functional; settings: read-out: Activity
DU-145 = test: Cytotoxicity against human DU145 cells assessed as cell growth at 80 nM by sulforhodamine B assay relative to control; format: functional; settings: read-out: Activity
SNB-19 [13] = test: Cytotoxicity against human SNB19 cells by sulforhodamine B assay; format: functional; summary of the method: as §2
MDA-MB-231 [14] = test: Cytotoxicity against human MDA-MB-231 cells assessed as cell growth at 80 uM by sulforhodamine B assay relative to control; format: functional; settings: read-out: Activity
IGROV-1 [15] = test: Cytotoxicity against human IGROV1 cells assessed as cell growth at 8 uM by sulforhodamine B assay relative to control; format: functional; settings: read-out: Activity
PC-3 = test: Cytotoxicity against human PC3 cells by sulforhodamine B assay; format: functional; summary of the method: as §2
Candida albicans = test: Antimicrobial activity against Candida albicans ATCC 90028 by CLSI method; format: functional, organism-based
BT-549 [16] = test: Cytotoxicity against human BT549 cells assessed as cell growth at 8 uM by sulforhodamine B assay relative to control; format: functional; settings: read-out: Activity; summary of the method: as §1
MOLT-4 = test: Cytotoxicity against human MOLT4 cells assessed as cell growth at 8 uM by sulforhodamine B assay relative to control; format: functional; settings: read-out: Activity
HL-60(TB) [17] = test: Cytotoxicity against human HL-60(TB) cells assessed as cell growth at 80 nM by sulforhodamine B assay relative to control; format: functional; settings: read-out: Activity

Work on `C/C=C1\NC(=O)[C@H](Cc2ccccc2)NC(=O)[C@@H](C(C)C)NC(=O)[C@@H]([C@@H](C)CC)NC(=O)[C@H](NC(=O)[C@H](NC(=O)[C@H](CCCNCc2ccc(N3CCOCC3)cc2)NC(=O)[C@H]2CCCN2C(=O)[C@H](NC(=O)[C@@H](NC(=O)[C@@H](NC(=O)[C@H](NC(=O)CCCC(C)C)C(C)C)[C@@H](C)O)C(C)C)C(C)C)[C@@H](C)CC)[C@@H](C)OC(=O)[C@H](C(C)C)NC1=O` yielded a growth at 0.08 µM (A549) of 102%, a growth at 0.08 µM (NCI-H23 [1]) of 99% and a GI50 (BT-549 [2]) of 1350 nM. The TGI (BT-549 [2]; read-out: pTGI (converted)) was 2820 nM, the GI50 (T47D; read-out: GI50) was 167 nM and the TGI (T47D; read-out: TGI) was 466 nM. The GI50 (T47D; read-out: pGI50 (converted)) was 166 nM, the TGI (T47D; read-out: pTGI (converted)) was 468 nM and the growth at 0.08 µM (HT-29 [3]) was 93%. It also gave a growth at 0.008 µM (SNB-75) of 110%, a growth at 80 µM (MDA-MB-435) of -9% and a growth at 8 µM (HCC 2998) of -81%. For the same molecule, the growth at 8 µM (SF-295 [4]) was -40%, the growth at 80 µM (IGROV-1 [5]) was -30% and the growth at 0.008 µM (HT-29 [6]) was 92%. The growth at 8 µM (ACHN) was -84%, the growth at 8 µM (NCI-H226) was -55% and the growth at 0.008 µM (SK-MEL-2) was 105%. For the same molecule, the growth at 8 µM (K562) was 37%, the growth at 80 µM (UACC-257) was -28% and the growth at 80 µM (SNB-19 [7]) was -5%. For the same molecule, the growth at 0.008 µM (UACC-62) was 102%, the growth at 8 µM (HT-29 [8]) was -68% and the growth at 80 µM (SF-295 [9]) was -33%. For the same molecule, the growth at 8 µM (RPMI-8226) was -68%, the growth at 0.8 µM (HCT-15) was 3% and the growth at 0.8 µM (NCI-H23 [10]) was 103%. For the same molecule, the growth at 8 µM (HL-60(TB) [11]) was -17%, the growth at 0.8 µM (MDA-MB-231 [12]) was 86% and the Activity (Pseudomonas aeruginosa) was “inactive”. It also gave a GI50 (NCI/ADR-RES) of 1410 nM, an LC50 (NCI/ADR-RES) of 21.4 µM and a TGI (NCI/ADR-RES; read-out: pTGI (converted)) of 3.47 µM. For the same molecule, the growth at 0.008 µM (SF-268) was 98%, the growth at 8 µM (Malme-3M) was -71% and the growth at 0.8 µM (LOX IMVI) was 100%. For the same molecule, the growth at 8 µM (OVCAR-3) was -72%, the growth at 0.08 µM (SR) was 106% and the growth at 0.08 µM (DU-145) was 89%. It also gave a GI50 (SNB-19 [13]) of 1350 nM, a TGI (SNB-19 [13]; read-out: pTGI (converted)) of 2750 nM and a growth at 80 µM (MDA-MB-231 [14]) of -43%. For the same molecule, the growth at 8 µM (IGROV-1 [15]) was -75%, the LC50 (PC-3) was 741 nM and the GI50 (PC-3; read-out: GI50) was 156 nM. For the same molecule, the TGI (PC-3; read-out: TGI) was 340 nM, the GI50 (PC-3; read-out: pGI50 (converted)) was 155 nM and the TGI (PC-3; read-out: pTGI (converted)) was 339 nM. It also gave an IC50 (Candida albicans) of 5.76 µM, an MFC (Candida albicans) of over 20 µM and an MIC (Candida albicans) of 20 µM (≈ 33.1 µg/mL). The growth at 8 µM (BT-549 [16]) was -66%, the growth at 8 µM (MOLT-4) was 83% and the growth at 0.08 µM (HL-60(TB) [17]) was 96%.
